ALR H2O2 inh – inhibitors of human ALR sulfhydryl oxidase, primary screen, biochemical, H2O2 detection, HRP-luminol luminescence, single point. inhibition, % (concentration not given with the values). actives 3.8% (n = 290,000). FAD-linked sulfhydryl oxidase ALR (Homo sapiens), P55789. purified ALR, DTT oxidation;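 active means mean replicate inhibition above about 79%, with every replicate also reaching it, limit read from the data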
Target sequence (P55789 whole entry, looked up): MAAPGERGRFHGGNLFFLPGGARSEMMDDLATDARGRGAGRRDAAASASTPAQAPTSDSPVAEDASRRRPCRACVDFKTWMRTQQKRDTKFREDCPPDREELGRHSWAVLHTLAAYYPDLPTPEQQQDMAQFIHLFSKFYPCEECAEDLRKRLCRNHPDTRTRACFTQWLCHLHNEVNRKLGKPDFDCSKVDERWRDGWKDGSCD
CAL PDZ FP-1 – untagged CAL PDZ binding inhibitors, primary screen, biochemical, fluorescence polarization, HTS; Golgi-associated PDZ and coiled-coil motif-containing protein (Homo sapiens), Q9HD26; purified CAL PDZ, TMR-peptide fluorescence polarization, 1 h; inhibition, % at 24.9 µM; actives 0.92% (n = 300,000); AID 602252, 2012;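 active means mean inhibition of at least 30% with at least half of replicates also reaching 30%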;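 further: 0% = DMSO neutral control and 100% = excess unlabeled competitor peptide PRC23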
DYRK1A inh – rat Dyrk1A kinase inhibitors, primary screen, biochemical, single point, plate reader. Dual specificity tyrosine-phosphorylation-regulated kinase 1A (Rattus norvegicus), Q63470. ADP-Glo luminescence, NFATc1 peptide. inhibition, % at 12.5 µM. actives 0.43% (n = 310,000). AID 504441, 2011; in the data active means inhibition above about 50%;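 further: plate controls were vehicle with enzyme for no effect and no enzyme for full effect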
Rtt109 HAT inh – inhibitors of C. albicans Rtt109/Vps75 HAT, primary screen, biochemical, ThioGlo CoA-SH fluorescence, plate reader | Histone acetyltransferase RTT109 (Candida albicans (strain SC5314 / ATCC MYA-2876)), … | purified Rtt109/Vps75, 4 h | inhibition, % at 34.9 µM | actives 0.16% (n = 330,000) | AID 540336, 2011;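 active means inhibition of at least 50% in every replicate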
CAL PDZ FP-2 – CAL PDZ peptide-binding inhibitors, primary screen, biochemical, fluorescence polarization, Cer-tagged CAL PDZ, HTS | inhibition, % at 20 µM | purified CAL PDZ, TMR-peptide fluorescence polarization, 1 h | Golgi-associated PDZ and coiled-coil motif-containing protein (Homo sapiens), Q9HD26 | actives 0.02% (n = 330,000);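 active means highest replicate inhibition of at least 40%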;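 further: plate controls were DMSO neutral control wells for no effect and unlabeled competitor peptide control wells for full effect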
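Test system: tagged CAL PDZ domain / Buffer or medium: sodium phosphate/NaCl buffer pH 7.4 with TCEP, IgG, Thesit / Reagent: TMR-labelled reporter peptide T*-PRC34 bound in PDZ groove / Compound dosing: single point, 20 µM / Schedule: 1 h incubation at room temperature before polarization reading / Technique: fluorescence polarization (mP) / Benchmarks: unlabelled peptide, DMSO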
* hit, by the source's call; / = no result shown. An excerpt weighted towards active compounds, which were near 4.3% of everything screened.

SMILES | ALR H2O2 inh | CAL PDZ FP-1 | DYRK1A inh | Rtt109 HAT inh | CAL PDZ FP-2
c1ccc(-c2cc(N3CCCCCC3)n[nH]2)cc1 | 98.0* | -2.9 | 0.9 | -1.9 | /
Cc1oc(-c2cccc(Cl)c2)nc1CS(=O)(=O)CC(=O)NCCN1CCCC1 | 23.4 | -2.0 | 4.0 | 34.2 | -0.6
Cc1cccc(C(=O)NC(=S)Nc2cccc3nc(C)ccc23)c1 | -14.6 | 2.5 | 36.8 | 2.5 | -3.2
CCN(CC)c1ccc(NS(=O)(=O)c2cn(C)c(=O)n(C)c2=O)c(C)c1 | 98.9* | / | 2.8 | -1.8 | 0.5
Cc1cnc(=O)[nH]c1SCC(=O)c1ccc(F)cc1 | 98.8* | -3.5 | 2.8 | -2.1 | -3.3
Cc1ccc(OCC(=O)NNC(=O)C2CCCO2)c(C)c1 (stereo not drawn) | -8.5 | / | -4.1 | -1.9 | -1.0
CN(C)CCCNCCCNC(=O)/C(=N\O)c1ccccc1 | -8.5 | -3.9 | 19.8 | -11.4 | 0.9
O=C(NCc1ccc(/C=N\NC(=O)C(=O)Nc2ccccc2Br)o1)C(=O)Nc1ccccc1 | 1.9 | -2.6 | / | -4.9 | -0.6
O=C(CCn1cnnn1)Nc1ccc(Cl)cc1Cl | -1.3 | 86.4* | 5.6 | / | -1.2
CCn1c(Cc2ccccc2)nnc1SCC(=O)Nc1ccc(OC)cc1 | -1.2 | 0.4 | 2.7 | -9.3 | /
COc1cc(/C=C2\NC(=S)NC2=O)ccc1OCc1cccc(C(=O)O)c1 | -1.8 | / | / | 3.0 | -3.5
CC(=O)c1ccc(OC(=O)CCc2nc3ccccc3s2)cc1 | 92.9* | 5.6 | 5.7 | -26.3 | 0.3
CCn1ncc(C2=NOC(C(=O)Nc3cccc(C(C)=O)c3)C2)c1C (stereo not drawn) | 97.4* | -1.4 | 14.3 | 23.6 | -2.1
COC1=CC(=O)OC(c2ccco2)C1 (stereo not drawn) | / | -1.9 | 1.2 | 8.1 | 0.1
O=C(CSCc1ccc(Cl)cc1)Nc1ccc(O)cc1C(=O)O | 96.3* | 3.5 | 0.1 | 2.8 | -0.4
CC(C)(C)[C@H]1C=C(C(=O)NC2CC2)O[C@@H](OCc2ccc(CO)cc2)C1 | 15.6 | -1.0 | -2.6 | 0.1 | 0.5
O=C(CN1CCOc2ccccc21)NC1CCCCCCC1 | 98.9* | / | 0.7 | 5.5 | -1.1
O=C(NC1=NCCS1)c1ccc(C(F)(F)F)cc1 | -3.8 | -0.9 | 2.5 | -0.4 | -0.5
CC(=O)OCC1=C(C(=O)O)N2C(=O)C(NC(=O)c3ccc(COc4c(C)cccc4Cl)o3)C2SC1 (stereo not drawn) | 97.6* | -2.6 | 4.3 | / | -0.8
Cn1c(-c2sccc2OCc2ccccc2)n[nH]c1=S | 96.8* | -7.0 | 3.7 | 0.1 | -1.5
Cc1ccc(C)c(Nc2ncnc3nc[nH]c23)c1 | -0.7 | / | 3.9 | 1.0 | -1.8
CC(/C=C/c1ccccc1)=N/O | 0.2 | -3.8 | 0.9 | -1.2 | /
O=c1oc2ccccc2cc1NCc1ccccc1O | 96.3* | 0.5 | 9.2 | 4.7 | 0.2
O=C(CNc1cc([N+](=O)[O-])ccc1NCCO)Nc1cccc(S(=O)(=O)N2CCCCC2)c1 | 97.2* | -3.1 | / | 0.6 | 0.2
O=C(NC(Cc1ccccc1)C(=O)O)c1ccccc1 (stereo not drawn) | -4.1 | 0.6 | -0.7 | 8.9 | -0.2
SMILES | ALR H2O2 inh | CAL PDZ FP-1 | DYRK1A inh | Rtt109 HAT inh | CAL PDZ FP-2
COc1cccc(Nc2ncccc2C(=O)Nc2ccccc2)c1 | -2.5 | 6.5 | -2.9 | 14.1 | 0.6
O=C(COC(=O)c1cc[n+]([O-])cc1)Nc1cccc(F)c1 | -11.6 | -2.5 | 3.4 | 0.5 | -2.7
CN(C)S(=O)(=O)c1ccc(Cl)c(NC(=O)CN2CCc3ccccc3C2)c1 | -4.1 | 1.4 | 1.1 | -8.2 | -2.3
O=C(NN1C(=O)/C(=C/c2ccc(O)c(O)c2)SC1=S)c1ccccc1 | 99.3* | -9.8 | 26.4 | -1.5 | -3.2
Cc1csc(=Nc2ccccc2)n1C | 99.0* | -4.4 | -4.1 | / | -3.3
COc1cccc(-c2nc(CS(=O)(=O)CC(=O)NCCCN3CCc4ccccc4C3)c(C)o2)c1 | 99.0* | -4.1 | -2.0 | -6.4 | 0.5
